From ChEMBL document CHEMBL1938234, “Cytotoxic and antimalarial azaphilones from Chaetomium longirostre” (J Nat Prod, 2011)
pIC50: −log10 of the molar value.

Key:
Plasmodium falciparum = assay: Antimalarial activity against multidrug-resistant Plasmodium falciparum K1 assessed as inhibition of [3H]-hypoxanthine incorporation; format: functional, organism-based; conditions: for pIC50: Plasmodium falciparum, K1, read-out: IC50
Outline: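 In vitro culture of the K1 multidrug-resistant P. falciparum strain followed the Trager–Jensen method. Activity was scored by the Desjardins microculture radioisotope technique, reading [3H]-hypoxanthine uptake by the parasites. IC50 was taken as the concentration giving 50% reduction in parasite growth. Dihydroartemisinin served as the reference standard.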

KB = assay: Cytotoxicity against human KB cells by SRB assay; format: functional, cell-based
MCF7 = assay: Cytotoxicity against human MCF7 cells by SRB assay; format: functional, cell-based; conditions: for pIC50: Homo sapiens, MCF7, read-out: IC50; for IC50: mcf7
NCI-H187 = assay: Cytotoxicity against human NCI-H187 cells by SRB assay; format: functional, cell-based; conditions: for pIC50: Homo sapiens, NCI-H187, read-out: IC50; for IC50: nci-h187

Row | Structure (SMILES) | pIC50 (Plasmodium falciparum) | pIC50 (KB) | pIC50 (MCF7) | pIC50 (NCI-H187) | IC50 (MCF7) | IC50 (NCI-H187) | IC50 (Plasmodium falciparum)
1 | C[C@H]1[C@@H](O)O[C@@H]2O[C@@]3(C)CC[C@H]4[C@H](C)CC[C@@H]1[C@@]24OO3 [ARTENIMOL] | 8.40 | – | – | – | – | – | –
2 | COc1cccc2c1C(=O)c1c(O)c3c(c(O)c1C2=O)C[C@@](O)(C(=O)CO)C[C@@H]3O[C@H]1C[C@H](N)[C@H](O)[C@H](C)O1 [DOXORUBICIN] | – | 6.48 | 5.64 | 6.96 | – | – | –
3 | Cc1c2ccncc2c(C)c2c1[nH]c1ccccc12 [ELLIPTECINE] | – | 5.90 | – | 5.74 | – | – | –
4 | CCC(C)CC(C)/C=C(C)/C=C/C(=O)[C@H]1C(=O)O[C@@]2(C)C(=O)C=C3C=C([C@H]4C(=O)C=CC[C@@H]4C)OC=C3[C@@H]12 (some centres not stated) [LONGIROSTRERONE C] | 6.21 | 6.64 | – | – | Not Active | Not Active | –
5 | CCC(C)CC(C)/C=C(C)/C=C/C(=O)C1=C2C3=COC([C@H]4C(=O)C[C@H](O)C[C@@H]4C)=CC3=CC(=O)[C@@]2(C)OC1=O (some centres not stated) [LONGIROSTRERONE D] | – | 5.20 | 4.42 | 4.74 | – | – | Not Active
6 | CCC(C)CC(C)/C=C(C)/C=C/C(=O)[C@H]1C(=O)O[C@@]2(C)C(=O)C=C3C=C([C@H]4C(=O)C[C@H](O)C[C@@H]4C)OC=C3[C@@H]12 (some centres not stated) [LONGIROSTRERONEA] | 6.20 | 5.98 | 6.62 | 5.51 | – | – | –
7 | CCC(C)CC(C)/C=C(C)/C=C/C(=O)C[C@H]1C2=COC([C@H]3C(=O)C[C@H](O)C[C@@H]3C)=CC2=CC(=O)[C@]1(C)O (some centres not stated) [LONGIROSTRERONEB] | 5.43 | 5.82 | – | – | Not Active | Not Active | –
